Screening results (PubChem BioAssay)
Only some compounds are listed: those with a hit (about 3.9% of all), similar ones and a draw of the others.
CHRM1 antagonist: human M1 muscarinic receptor antagonists, primary screen, CHO-K1 cells, Fluo-8 calcium fluorescence, 1536-well. CHO-K1 hM1, ACh EC80 antagonist. AID 588852, 2011. 360,000 compounds, 1.3% hits. inhibition, % at 3 µM. Muscarinic acetylcholine receptor M1 (Homo sapiens), P11229;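 active = percent inhibition above its own plate's cutoff, namely the mean of that plate's compound wells plus 3 SD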;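 also: peak over basal fluorescence ratio during 140 s after agonist addition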
CHRM1 agonist: human M1 muscarinic receptor agonists, primary screen, Fluo-8 calcium fluorescence, CHO-K1 cells, HTS; Muscarinic acetylcholine receptor M1 (Homo sapiens), P11229; CHO-K1 hM1, agonist mode; 0% DMSO, 100% acetylcholine EC100; activation, % at 3 µM; 360,000 compounds, 0.33% hits;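 active = activation above the run's mean compound activation plus 3 SD, cut at about 16% in these data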;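 also: peak over basal fluorescence ratio within a 140 s kinetic read after compound addition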
TAAR1 antag: human TAAR1 antagonists, primary screen, Fluo-8 calcium fluorescence, CHO RD-HGA16 cells; Trace amine-associated receptor 1 (Homo sapiens), Q96RJ0; antagonist; inhibition, % at 3 µM; 360,000 compounds, 1.5% hits; AID 624466, 2012;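 active = inhibition above a per-plate cutoff, the mean inhibition of test compounds on that plate plus 3 SD, cut at about 49% in these data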
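Test system – hTAAR1-expressing CHO RD-HGA16 cells, Gα16-coupled · Reagent – β-PEA at EC80 concentration, post-compound challenge · Compound dosing – 3 µM, single point · Timing – 140 s kinetic read after compound, 140 s after agonist · Detection – Fluo-8 intracellular calcium dye fluorescence, real-time kinetic reads · Control set – DMSO and EC80 PEA controls · Repeats – n of 1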
M1 PAM: human M1 muscarinic receptor positive allosteric modulators, primary screen, CHO-K1 cells, Fluo-8 calcium fluorescence, 1536-well | Muscarinic acetylcholine receptor M1 (Homo sapiens), P11229 | CHO-K1 hM1, ACh EC20; 0% = ACh EC20, 100% = maximal ACh | activation, % at 3 µM | 360,000 compounds, 0.088% hits; in the data active = activation above about 19%, passing the limit was not always enough
TAAR1 agonist: human TAAR1 agonists, primary screen, Fluo-8 calcium fluorescence, CHO RD-HGA16 cells; Trace amine-associated receptor 1 (Homo sapiens), Q96RJ0; vehicle wells 0%, saturating PEA agonist 100%; activation, % at 3 µM; 360,000 compounds, 0.99% hits; AID 624467, 2012;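 active = activation above the mean activation of all test compounds in the run plus 3 SD, cut at about 38% in these data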
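Repeats: no replicates (n 1) | Material: CHO-derived RD-HGA16 cells with stable Gα16 and human TAAR1 | Technique: Kinetic Fluo-8 calcium fluorescence | Schedule: 17-24 h seeding, 75 min 37 °C dye, 30 min RT | Evaluation: % activation from peak over basal fluorescence ratio, DMSO-to-PEA scaled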
HTR2A ag: mouse Htr2a agonists via beta-arrestin recruitment, primary screen, cell-based, luminescence; CHO-K1 mHTR2A beta-arrestin complementation; percent of 30 µM serotonin response; activation, % at 7.6 µM; 360,000 compounds, 0.66% hits; AID 624169, 2012;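 active = activation above a run cutoff, the mean activation of all tested compounds plus 3 SD, cut at about 14% in these data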
Target sequence (P35363 whole entry, looked up): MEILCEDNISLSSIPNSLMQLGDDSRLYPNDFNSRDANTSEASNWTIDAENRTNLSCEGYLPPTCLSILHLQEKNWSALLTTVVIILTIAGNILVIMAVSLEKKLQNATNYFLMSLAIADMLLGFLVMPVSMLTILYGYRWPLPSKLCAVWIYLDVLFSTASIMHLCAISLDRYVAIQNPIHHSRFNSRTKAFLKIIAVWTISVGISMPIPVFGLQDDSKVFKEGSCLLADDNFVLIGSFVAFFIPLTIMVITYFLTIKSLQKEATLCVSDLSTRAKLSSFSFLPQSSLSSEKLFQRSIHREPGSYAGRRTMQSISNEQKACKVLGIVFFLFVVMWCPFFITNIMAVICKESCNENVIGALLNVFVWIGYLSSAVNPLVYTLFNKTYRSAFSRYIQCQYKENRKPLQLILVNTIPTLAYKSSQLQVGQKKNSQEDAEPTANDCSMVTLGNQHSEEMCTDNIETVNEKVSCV
Each line names hits and unclear results; the compound was inactive in the other large screens.

CCN(CC)CC#CCC(O)(c1ccccc1)C1CCCC1 (stereo unspecified)	CHRM1 antagonist 102.2
O=C(C[n+]1ccc(C(=O)NCc2ccccc2)cc1)c1ccc(Cl)cc1	none
CC(C)[C@H](NC(N)=O)C(=O)Nc1ccc(F)c(Cl)c1	none
O=C(Cn1cnc2ccccc21)N/N=C/C(Br)=C/c1ccccc1	TAAR1 antag 49
CCOC(=O)C1CCN(C(=O)Nc2cccc(Cl)c2)CC1	none
CC(Oc1ccc(Br)cc1)C(=O)Nc1nnc(C2CC2)s1 (stereo unspecified)	CHRM1 agonist 17.8
CCc1nc2ccc(C(=O)Nc3ccc(OC)c(OC)c3)cn2c1N(CCC(C)C)CCN(C)C	CHRM1 agonist 18
Cc1ccc(S(=O)(=O)N2CCOCC2)cc1NC(=O)CNCc1ccc(Cl)cc1Cl	TAAR1 antag 59
CCOc1ccc(OCCNC(=O)c2cc(C3CC3)nc3c2cnn3C(C)C)cc1	TAAR1 antag 60
CC(C)C(C(=O)NCc1ccccc1)N1CCN(CCN2CCOCC2)CC1 (stereo unspecified)	none (no result: CHRM1 antagonist, CHRM1 agonist, M1 PAM, HTR2A ag)
COc1cc(-c2cc(NC(C)=O)c3ncc(-c4ccc(F)cc4)n3c2)cc(OC)c1OC	TAAR1 antag 52
NC(=O)C1CCN(c2nc(-c3ccccc3-c3ccccc3)cs2)CC1	none
NC(Cc1ccc(Cl)cc1)c1csc(Nc2ccc(C(=O)c3ccccc3)cc2)n1 (stereo unspecified)	none
O=C(c1ccc2c(c1)OCO2)C1CCCN(Cc2ccccc2OC(F)F)C1 (stereo unspecified)	CHRM1 antagonist 75
CC(C)OCC1CO1 (stereo unspecified)	none
CC(CN1CCCCC1)OC(=O)C1c2ccccc2Oc2ccccc21 (stereo unspecified)	CHRM1 antagonist 86.8
COCC(=O)Nc1cccc(C(F)(F)F)c1	none
O=C(C[n+]1cc(-c2ccc(Cl)c(Cl)c2)n2c1CCC2)N1c2ccccc2Sc2ccccc21	CHRM1 antagonist 100
CCC(C)C(NC(=O)c1ccccc1NC(=O)c1ccc(OC)cc1)C(=O)NCCCn1ccnc1 (stereo unspecified)	none
C[C@@H]1CN([C@H](C)CO)C(=O)c2cc(NC(=O)Nc3ccc(C(F)(F)F)cc3)ccc2O[C@H]1CN(C)S(=O)(=O)c1cccs1	none
COc1ccc(CC(=O)N/N=C(/C)c2ccco2)cc1	none
CC1=C(C(=O)N2CCOCC2)CC(CC(=O)NCCc2ccccn2)C(=O)N1Cc1ccc(F)cc1 (stereo unspecified)	none
CCC(Sc1nc2ccsc2c(=O)n1Cc1ccc(C(=O)O)cc1)C(=O)Nc1ccc(C)c(Cl)c1 (stereo unspecified)	TAAR1 antag 58
O=C(COc1ccccc1-c1ccccc1)c1ccccc1	none
COc1ccc(C2=Nc3ccc(C)cc3C(c3ccccc3)N2CC(=O)NN)cc1 (stereo unspecified)	none
C[C@H](C(=O)CC(=O)OC(C)(C)C)[C@H](O)c1ccccc1	none
O=C1NC(=S)S/C1=C\C=C\c1ccc([N+](=O)[O-])o1	CHRM1 antagonist 55, CHRM1 agonist 17, TAAR1 antag 72, TAAR1 agonist 58
COC(=O)c1cc2c(c3c4cc(OC)ccc4n(S(=O)(=O)c4ccc(F)cc4)c13)C(=O)N(C)C2	none (no result: CHRM1 antagonist, CHRM1 agonist, M1 PAM, HTR2A ag)
O=C(Nc1ccccc1)Nc1cc(OCC(F)(F)F)cc(OCC(F)(F)F)c1	CHRM1 antagonist 25
CC(C)(C)n1nnnc1C(c1cccs1)N(Cc1cccnc1)Cc1ccco1 (stereo unspecified)	CHRM1 antagonist 98
O=C(NNc1ccnc2cc(Cl)ccc12)C1CCCCC1	CHRM1 antagonist 31.9
O=C(C[n+]1cccc(Br)c1)c1ccc(-c2ccccc2)cc1	CHRM1 antagonist 38
CC(C)[C@H](NC(=O)c1ccco1)C(=O)N1CCC[C@H]1C(=O)NCc1ccccc1	none (no result: CHRM1 antagonist, CHRM1 agonist, M1 PAM, HTR2A ag)
CCO[C@H]1OC(C(=O)NCc2nc3ccccc3[nH]2)=C[C@@H](c2ccccc2)[C@@H]1CCCO	none
Cc1ccc(Cl)c(OCCCCN(C)Cc2ccccc2)c1	CHRM1 antagonist 37
O=C(c1ccccc1)N1CCC2CCN(S(=O)(=O)c3ccccc3)CC21 (stereo unspecified)	none (no result: CHRM1 antagonist, CHRM1 agonist, M1 PAM, HTR2A ag)
Cc1ccc(NS(=O)(=O)c2ccc(C(=O)N3CCCCCCC3)cc2)cc1	TAAR1 agonist 54
CCOC(=O)N1CCN(C(=O)c2ccc(S(=O)(=O)Nc3ccc(C)cc3)cc2)CC1	CHRM1 antagonist 32
Cc1ccc(C)c(NC(=O)c2nnn(Cc3ccccc3)c2N)c1	none
CCOC(=O)C1CCCN(C(=S)Nc2cccc(Cl)c2C)C1 (stereo unspecified)	CHRM1 antagonist 56.9, CHRM1 agonist 68.2
Clc1nssc1=Nc1ccccc1	none (no result: TAAR1 antag, TAAR1 agonist)
Cc1cc(N(CN2CCCC2=O)C(=O)c2ccc(F)cc2)no1	none
Cc1ccc(C(C)C)c(OCCn2ccnc2C)c1	CHRM1 antagonist 99.2
Cc1ccc(NC(=O)c2oc3ccc(Br)cc3c2C)cc1S(=O)(=O)N1CCOCC1	none
CCN(CC)c1ccc(Nc2nc(N3CCOCC3)c3ccccc3n2)cc1	none
CCOc1ccc(NC(=O)C2CCCN(S(=O)(=O)c3c(C)noc3C)C2)cc1 (stereo unspecified)	none
Cc1cccc(N2CCN(C(=O)C3CCN(c4ncnc5c4nc4n5CCCCC4)CC3)CC2C)c1 (stereo unspecified)	TAAR1 antag 49.2
O=C(C[n+]1cc(-c2ccc(Cl)cc2)n2c1CCC2)Nc1nc(-c2ccccc2)cs1	none
CC(=O)Nc1ccc(S[C@@H](CCN2CC[C@H](C(C)(C)C)CCC2=O)c2ccccc2)cc1	TAAR1 antag 48.7
COc1ccc(Cc2nnc(NC(=O)c3cccc([N+](=O)[O-])c3C)s2)cc1	TAAR1 agonist 60.9
CC1CCCN(CCCNC(=O)c2ccc(CS(=O)(=O)c3c(Cl)cccc3Cl)o2)C1 (stereo unspecified)	CHRM1 antagonist 57
